For orientation: Ki means the equilibrium dissociation constant of an inhibitor or competing ligand from its target. Usually Kd stands for a measure of binding affinity in units of concentration.

The target in experiment [1] is T1, Kappa-type opioid receptor (Homo sapiens, UniProt P41145). Nature of the experiment: Displacement of [3H]-diprenorphine from recombinant human KOR transiently expressed in HEK293 cell membranes measured after 60 mins. The procedure, abridged:
(§1)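 Membranes from HEK293T cells transiently transfected with human DOR, KOR or MOR; [3H]diprenorphine final 0.3 nM (DOR, KOR) or 0.2-0.3 nM (MOR) with varying competitor, 60 min at 37 °C in Tris/MgCl2/EDTA buffer pH 7.4. Nonspecific binding with 10 μM naloxone; IC50 by nonlinear regression converted to Ki via Cheng-Prusoff; selectivity as Ki ratio.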
In general terms: In a radioligand displacement assay an active substance lowers the binding of a labelled ligand.

For experiment [2], the species on record is Homo sapiens. Nature of the experiment: Selectivity ratio of Ki for displacement of [3H]-diprenorphine from recombinant human MOR transiently expressed in HEK293 cell membranes to Ki for displacement of [3H]-diprenorphine from recombinant human KOR transiently expressed in HEK293 cell membranes. The procedure, abridged:
as §1

The species named for experiment [3] is Homo sapiens. Nature of the experiment: Selectivity ratio of Ki for displacement of [3H]-diprenorphine from recombinant human DOR transiently expressed in HEK293 cell membranes to Ki for displacement of [3H]-diprenorphine from recombinant human KOR transiently expressed in HEK293 cell membranes. A digest of the protocol:
as §1

The target of experiment [4] is Delta-type opioid receptor (Homo sapiens, UniProt P41143). Nature of the experiment: Displacement of [3H]-diprenorphine from recombinant human DOR transiently expressed in HEK293 cell membranes measured after 60 mins. The procedure, abridged:
as §1

Experiment [5] has as its target T1, Kappa-type opioid receptor. Kind of experiment: Inverse agonist activity at recombinant human KOR transiently expressed in HEK293T cells co-expressing G-alphaqi assessed as reduction in dynorphin A-stimulated inositol phosphate accumulation measured after 180 mins by HTRF assay. It counts as functional, cell-based. A general note: Time-resolved FRET reads energy transfer from a long-lived donor to a nearby acceptor.

The target in a further experiment is Mu-type opioid receptor (Homo sapiens, UniProt P35372). Kind of experiment: Displacement of [3H]-diprenorphine from recombinant human MOR transiently expressed in HEK293 cell membranes measured after 60 mins. A digest of the protocol:
as §1

Experiment [6] addresses T1, Kappa-type opioid receptor. Kind of experiment: Partial agonist activity at EA-tagged beta-arrestin2 fused KOR (unknown origin) stably expressed in HEK293 cells assessed as induction of beta-arrestin2 recruitment measured after 300 mins by chemiluminescence assay. It counts as cell-based. A digest of the protocol:
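PathHunter: HEK-293 cells stably expressing EA-tagged β-arrestin-2, transiently transfected with ProLink-tagged KOR-PK2; plated after 24 h, held a further 24 h at 37 °C. Compounds 1 pM to 10 μM final, 300 min at 37 °C, then detection mix 60 min at room temperature; chemiluminescence normalized to basal and dynorphin A maximum, nonlinear regression.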
Background: Activated receptors often draw arrestin, which recruitment assays turn into a signal.

The target of experiment [7] is T1, Kappa-type opioid receptor. Kind of experiment: Binding affinity to recombinant human KOR transiently expressed in CHOK1 cells at 50 nM measured 20 mins post compound washout by TIRF microscopic analysis relative to control. The format is cell-based. The procedure, abridged: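 CHO-K1 cells transiently expressing human KOR, 24 h post-transfection; incubated 20 min at 37 °C with 50 nM fluorescent ligand in complete medium, then washed on-stage with fresh imaging buffer. TIRF images of the same cell taken every minute over 20 min; cell ROI intensity compared with pre-wash image, bleaching control included; triplicate experiments.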

The target in experiment [8] is T1, Kappa-type opioid receptor. Kind of experiment: Binding affinity to recombinant human KOR expressed in CHOK1 cells assessed as time of KOR colocalization in cell surface at 10 nM by single molecule microscopic analysis. The format is cell-based. The procedure, abridged:
(§2)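 Human KOR transiently expressed in CHO-K1 cells, labelled 4 h post-transfection with Cy5 probe (10 nM) and Cy3 probe (100 nM), rapid wash, TIRF single-molecule imaging at 20 °C in HEPES buffer pH 7.3. Particles tracked automatically; observed co-localization durations deconvolved (Lucy-Richardson) against a CD86-SNAP (SiR-labelled) non-interacting control.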

Experiment [9] has as its target T1, Kappa-type opioid receptor. Kind of experiment: Binding affinity to recombinant human KOR transiently expressed in CHOK1 cells measured after 20 mins by TIRF microscopic analysis. The format is cell-based. The procedure, abridged: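 Saturation binding on CHO-K1 cells transiently expressing human KOR (24 h post-transfection): 20 min incubation at 37 °C with each ligand concentration in complete medium, one wash in HEPES buffer pH 7.3, TIRF imaging. Mean whole-cell intensity (>30 cells per concentration), normalized to highest concentration, fitted by nonlinear regression for Kd; three replicates.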

For experiment [10], the target named is T1, Kappa-type opioid receptor. Kind of experiment: Binding affinity to recombinant human KOR expressed in CHOK1 cells assessed as time of KOR colocalization in cell surface at 100 nM by single molecule microscopic analysis. The format is cell-based. A digest of the protocol: as §2
Experiment [11] concerns the target T1, Kappa-type opioid receptor. Kind of experiment: Binding affinity to recombinant human KOR expressed in CHOK1 cells assessed as compound-coupled receptor mobility by measuring distribution in super diffusion phase at 100 nM measured after 20 mins by TIRF-SMM based TA-MSD analysis. It counts as cell-based. A digest of the protocol:
(§3)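 Wild-type human KOR transiently transfected into CHO-K1 cells (Lipofectamine 2000); labelled 4 h post-transfection with probe at 100 nM for 20 min, washed in HEPES imaging buffer pH 7.3 and imaged by TIRF at 20 °C. Trajectories from automated particle tracking; time-averaged MSD of individual trajectories fitted to obtain diffusion coefficient and assign motion class.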

In experiment [12] the target is T1, Kappa-type opioid receptor. Kind of experiment: Binding affinity to recombinant human KOR expressed in CHOK1 cells assessed as compound-coupled receptor mobility by measuring distribution in immobile phase at 100 nM measured after 20 mins by TIRF-SMM based TA-MSD analysis. The format is cell-based. The procedure, abridged: as §3
In experiment [13] the target is T1, Kappa-type opioid receptor. Nature of the experiment: Binding affinity to recombinant human KOR expressed in CHOK1 cells assessed as compound-coupled receptor mobility by measuring distribution in normal diffusion phase at 100 nM measured after 20 mins by TIRF-SMM based TA-MSD analysis. The format is cell-based. A digest of the protocol: as §3
The target in experiment [14] is T1, Kappa-type opioid receptor. Nature of the experiment: Binding affinity to recombinant human KOR expressed in CHOK1 cells assessed as compound-coupled receptor mobility by measuring distribution in sub-diffusion phase at 100 nM measured after 20 mins by TIRF-SMM based TA-MSD analysis. The format is cell-based. The procedure, abridged:
as §3

Molecules are shown by their SMILES. Active and inactive are the calls of the source. No cut-off for these calls is given here.

Sequence of Delta-type opioid receptor (P41143 whole entry): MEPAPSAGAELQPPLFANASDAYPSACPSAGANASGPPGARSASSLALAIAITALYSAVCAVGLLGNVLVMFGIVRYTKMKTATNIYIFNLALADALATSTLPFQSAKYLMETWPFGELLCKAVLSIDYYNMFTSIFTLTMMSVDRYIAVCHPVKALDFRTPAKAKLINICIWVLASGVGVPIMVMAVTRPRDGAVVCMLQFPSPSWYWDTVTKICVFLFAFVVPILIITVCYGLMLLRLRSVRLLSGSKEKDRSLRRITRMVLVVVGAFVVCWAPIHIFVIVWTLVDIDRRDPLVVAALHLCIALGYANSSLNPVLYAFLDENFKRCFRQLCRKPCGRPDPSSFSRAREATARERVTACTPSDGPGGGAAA
Sequence of Mu-type opioid receptor (P35372 whole entry): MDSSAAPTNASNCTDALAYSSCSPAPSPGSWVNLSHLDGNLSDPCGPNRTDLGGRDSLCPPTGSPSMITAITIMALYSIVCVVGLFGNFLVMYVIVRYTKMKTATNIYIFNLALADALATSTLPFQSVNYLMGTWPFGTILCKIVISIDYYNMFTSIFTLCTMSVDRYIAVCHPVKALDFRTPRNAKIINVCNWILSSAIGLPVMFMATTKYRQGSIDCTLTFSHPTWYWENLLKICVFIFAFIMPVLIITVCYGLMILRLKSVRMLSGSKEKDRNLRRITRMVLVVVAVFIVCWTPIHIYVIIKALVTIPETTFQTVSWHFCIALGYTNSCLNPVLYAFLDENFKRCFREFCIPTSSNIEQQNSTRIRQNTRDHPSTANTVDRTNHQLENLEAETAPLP
T1 sequence (P41145 whole entry): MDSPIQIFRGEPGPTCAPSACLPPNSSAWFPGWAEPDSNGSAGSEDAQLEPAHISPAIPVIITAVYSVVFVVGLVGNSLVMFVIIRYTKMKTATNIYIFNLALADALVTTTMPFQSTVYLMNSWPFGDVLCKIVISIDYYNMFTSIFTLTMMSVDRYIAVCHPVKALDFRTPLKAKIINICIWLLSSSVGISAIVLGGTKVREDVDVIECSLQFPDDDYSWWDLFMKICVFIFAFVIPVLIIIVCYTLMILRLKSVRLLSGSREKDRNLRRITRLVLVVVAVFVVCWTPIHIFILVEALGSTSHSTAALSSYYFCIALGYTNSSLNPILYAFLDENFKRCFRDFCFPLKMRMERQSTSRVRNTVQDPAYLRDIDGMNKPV

For the compound `CN1/C(=C/C=C/C2=[N+](CCCCCC(=O)NCC(=O)NCC(=O)NCC(=O)NCC(=O)NCCCNC(=N)Nc3ccc4[nH]c5c(c4c3)C[C@@]3(O)[C@H]4Cc6ccc(O)c7c6[C@@]3(CCN4CC3CC3)[C@H]5O7)c3ccc(S(=O)(=O)[O-])cc3C2(C)C)C(C)(C)c2cc(S(=O)(=O)O)ccc21`, the inhibition constant Ki was determined as 3.2 nM in experiment [1], 280 nM in experiment [4] and 110 nM on Mu-type opioid receptor. Moreover, the Ratio Ki came to 34 in the experiment filed under Homo sapiens [2] and 88 in the experiment filed under Homo sapiens [3]. Further, the result in experiment [5] and in [6] was inactive.

With `CN1/C(=C/C=C/C=C/C2=[N+](CCCCCC(=O)NCC(=O)NCC(=O)NCCCNC(=N)Nc3ccc4[nH]c5c(c4c3)C[C@@]3(O)[C@H]4Cc6ccc(O)c7c6[C@@]3(CCN4CC3CC3)[C@H]5O7)c3ccc(S(=O)(=O)[O-])cc3C2(C)C)C(C)(C)c2cc(S(=O)(=O)O)ccc21`, the values for the inhibitory constant (Ki) (in experiment [1]; in experiment [4]; at Mu-type opioid receptor) were 1.1 nM, 106 nM and 100 nM, respectively. In addition, the figures for the Ratio Ki in the experiment filed under Homo sapiens [2] and in the experiment listed under Homo sapiens [3] were 91 and 100, respectively. For the same compound, in [7], the Activity was more than 90%. Further, the result in [5] and in experiment [6] was inactive.

Regarding `CN1/C(=C/C=C/C=C/C2=[N+](CCCCCC(=O)NCCCNC(=N)Nc3ccc4[nH]c5c(c4c3)C[C@@]3(O)[C@H]4Cc6ccc(O)c7c6[C@@]3(CCN4CC3CC3)[C@H]5O7)c3ccc(S(=O)(=O)[O-])cc3C2(C)C)C(C)(C)c2cc(S(=O)(=O)O)ccc21`, the inhibitory constant (Ki) in [1] was 1.4 nM; in experiment [4], 39 nM; on Mu-type opioid receptor it was 40 nM. In addition, the Ratio Ki in the experiment listed under Homo sapiens [2] was found to be 29; in the experiment filed under Homo sapiens [3], 28. For the same compound, the Activity in [7] was more than 90%. Also, the outcome in experiment [5] was Active. Besides, in experiment [8], the TIME is less than 2.78e-05 h. The Kd in experiment [9] was found to be 9.5 nM. In addition, the outcome in [6] was inactive.

As to `CN1/C(=C/C=C/C2=[N+](CCCCCC(=O)NCCCNC(=N)Nc3ccc4[nH]c5c(c4c3)C[C@@]3(O)[C@H]4Cc6ccc(O)c7c6[C@@]3(CCN4CC3CC3)[C@H]5O7)c3ccc(S(=O)(=O)[O-])cc3C2(C)C)C(C)(C)c2cc(S(=O)(=O)O)ccc21`, the inhibition constant (Ki) in experiment [1] came to 8.6 nM; in [4], 31 nM; at Mu-type opioid receptor, 380 nM. Moreover, the TIME in [10] was less than 2.78e-05 h. For the same compound, the Activity in experiment [11] is 8%; in experiment [12], 16%; in [13], 51%; in experiment [14], 25%. Besides, the Ratio Ki stood at 44 in the experiment listed under Homo sapiens [2] and 4 in the experiment listed under Homo sapiens [3]. The outcome in experiment [5] was Active. Besides, the Kd in experiment [9] turned out to be 18.8 nM. For the same compound, in [6], the outcome was inactive.

`CN1/C(=C/C=C/C=C/C2=[N+](CCCCCC(=O)NCC(=O)NCC(=O)NCC(=O)NCC(=O)NCCCNC(=N)Nc3ccc4[nH]c5c(c4c3)C[C@@]3(O)[C@H]4Cc6ccc(O)c7c6[C@@]3(CCN4CC3CC3)[C@H]5O7)c3ccc(S(=O)(=O)[O-])cc3C2(C)C)C(C)(C)c2cc(S(=O)(=O)O)ccc21`: the figures for the Ki (in [1]; in experiment [4]; at Mu-type opioid receptor) were 1.8 nM, 193 nM and 133 nM, respectively. Further, the values for the Ratio Ki in the experiment filed under Homo sapiens [2] and in the experiment filed under Homo sapiens [3] were 74 and 107, respectively. In addition, the Activity in experiment [7] was more than 90%. Moreover, the result in experiment [5] and in experiment [6] was inactive. Moreover, the Kd in [9] is 4.8 nM.
